Source: ChEMBL document CHEMBL4152376, “Optimization of 8-Hydroxyquinolines as Inhibitors of Catechol O-Methyltransferase” (J Med Chem, 2018)

Assays:
[1] = target: T1, Catechol O-methyltransferase (Homo sapiens, UniProt P21964); assay: Inhibition of c-terminal hexa-His tagged human S-COMT expressed in HEK293-6E cell membrane homogenate using 7,8-dihydroxy-4-methylcoumarin as substrate after 1 hr in presence of SAM by MTase glo methyltransferase assay
T1 sequence (P21964 whole entry): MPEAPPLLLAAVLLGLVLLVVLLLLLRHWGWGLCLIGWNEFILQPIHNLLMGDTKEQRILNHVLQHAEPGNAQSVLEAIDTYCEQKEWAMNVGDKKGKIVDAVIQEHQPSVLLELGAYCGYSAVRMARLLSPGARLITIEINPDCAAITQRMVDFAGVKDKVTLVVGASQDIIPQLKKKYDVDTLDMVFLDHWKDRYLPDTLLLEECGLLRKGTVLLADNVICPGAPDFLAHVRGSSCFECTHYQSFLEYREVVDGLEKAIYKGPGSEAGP
Method in brief: (§1)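 His6-tagged S-COMT (human or rat), expressed in 293-6E cells and purified by Ni-NTA and size exclusion, 1 ng per well. 20 µM SAM and 10 µM 7,8-dihydroxy-4-methylcoumarin in pH 6.9 Tris/MgCl2/DTT buffer, 1.5% DMSO. 1 h at 37 °C, then MTase-Glo luminescence read against a SAH standard curve. […] 4-parameter IC50; triplicate wells, three runs.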

[2] = target: T1, Catechol O-methyltransferase; assay: Inhibition of c-terminal hexa-His tagged human MB-COMT expressed in HEK293 cell membrane homogenate using norepinephrine as substrate after 1 hr in presence of SAM by MTase glo methyltransferase assay
Method in brief: (§2)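 Membrane homogenate of HEK293 cells expressing C-terminal His6 MB-COMT (human about 7 ng, rat about 4 ng per well, protein by Bradford […]). 20 µM SAM and 7 µM norepinephrine in 50 mM Tris, 5–10 mM MgCl2, 2.5 mM DTT, pH 6.9, final DMSO 1.5%. 1 h at 37 °C, then MTase-Glo luminescence. […] 4-parameter IC50 fit; triplicate points, three experiments.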

[3] = target: T1, Catechol O-methyltransferase; assay: Inhibition of c-terminal hexa-His tagged human MB-COMT (unknown origin)
[4] = test system: Rattus norvegicus; assay: Oral bioavailability in rat at 3/10 mg/kg; assay type: ADME, organism-based; conditions: in vivo
Method in brief: (§3)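 Rat pharmacokinetics after a 1 mpk iv dose (n=3) and a 3 or 10 mpk oral dose (n=3).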

[5] = Clearance in rat hepatocytes assessed as per million cells; assay type: ADME, cell-based, Hepatocyte; conditions: read-out: CLH
[6] = Drug uptake in brain of C57BL/6J mouse at 10 mg/kg, ip measured at 1 hr post dose; assay type: ADME, organism-based; conditions: for concentration at 1 h: C57BL/6J, brain, read-out: Drug uptake; for Drug uptake: in vivo, 1 h, BLD = below limit of detection
Method in brief: (§4)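 Male C57BL/6J mice (8 weeks), single ip injection of 10 mg/kg suspended in 0.1% Tween80/0.1% antifoam/1% methylcellulose at 10 mL/kg. Two mice per timepoint; at 1 h, plasma separated at 4 °C and brain homogenized in 4 volumes PBS pH 7.4. Total brain and plasma levels measured.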

[7] = Plasma concentration C57BL/6J mouse at 10 mg/kg, ip measured at 1 hr post dose; assay type: ADME, organism-based; method in brief: as §4
[8] = test system: Rattus norvegicus; assay: Volume of distribution at steady state in rat at 1 mg/kg, iv or 3/10 mg/kg, po; assay type: ADME, organism-based; conditions: in vivo; method in brief: as §3
[9] = Half life in rat at 1 mg/kg, iv or 3/10 mg/kg, po; assay type: ADME, organism-based; conditions: in vivo; method in brief: as §3
[10] = Fraction unbound in rat plasma by equilibrium dialysis; assay type: ADME, cell-free
Method in brief: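 Percent free drug in mouse or rat plasma, measured by equilibrium dialysis.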

[11] = Efflux ratio of permeability in MDCK cells; assay type: ADME, cell-based, Canis lupus familiaris; conditions: dog
Method in brief: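 Efflux ratio taken as […] transport across P-glycoprotein-expressing MDCK cells.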

[12] = Unbound plasma concentration in Sprague-Dawley rat 10 mg/kg, po after 4 hrs by ES-UPLC analysis; assay type: ADME, organism-based; conditions: in vivo
Method in brief: (§5)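 Sprague Dawley rats given 10 mg/kg po; CSF, plasma and brain collected at 4 h. Drug measured in CSF; free plasma and brain levels computed from total levels using plasma protein and brain tissue binding fractions. Free CSF derived from CSF binding by equilibrium dialysis with pooled rat CSF. Ratios taken from these values.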

[13] = test system: Rattus norvegicus; assay: In vivo inhibition of COMT in Sprague-Dawley rat assessed as DOPAC levels in CSF at 10 mg/kg, po measured at 4 hrs post dose by LC-MS analysis relative to control; assay type: functional
Method in brief: (§6)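 Male Sprague Dawley rats (176–200 g on arrival) dosed orally at 10 mg/kg in Tween80/antifoam/methylcellulose suspension, 10 mL/kg, vehicle group as control (n=5–10). At 4 h under isoflurane, CSF drawn from cisterna magna. HVA and DOPAC quantified by LC-MS against standards in 0.01 M perchloric acid/aCSF with d5 internal standards. Reported as % of vehicle.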

[14] = test system: Rattus norvegicus; assay: In vivo inhibition of COMT in Sprague-Dawley rat assessed as HVA levels in CSF at 10 mg/kg, po measured at 4 hrs post dose by LC-MS analysis relative to control; assay type: functional; set-up: scale not given: the % may be the effect or the level left; method in brief: as §6
[15] = target: T2, Catechol O-methyltransferase (Rattus norvegicus, UniProt P22734); assay: Inhibition of c-terminal hexa-His tagged rat MB-COMT expressed in HEK293 cell membrane homogenate using norepinephrine as substrate after 1 hr in presence of SAM by MTase glo methyltransferase assay; method in brief: as §2
T2 sequence (P22734 whole entry): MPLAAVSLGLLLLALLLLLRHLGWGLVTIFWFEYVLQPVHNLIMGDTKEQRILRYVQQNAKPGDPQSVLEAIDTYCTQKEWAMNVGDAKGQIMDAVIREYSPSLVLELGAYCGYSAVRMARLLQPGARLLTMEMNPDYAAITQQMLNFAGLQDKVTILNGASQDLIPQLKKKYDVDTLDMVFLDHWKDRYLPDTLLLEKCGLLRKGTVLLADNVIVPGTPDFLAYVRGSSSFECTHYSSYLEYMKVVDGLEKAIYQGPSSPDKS

[16] = Unbound drug level in brain of Sprague-Dawley rat at 10 mg/kg, po after 4 hrs by ES-UPLC analysis; assay type: ADME, organism-based; conditions: in vivo; method in brief: as §5
[17] = Ratio of drug level in CSF of Sprague-Dawley rat to unbound plasma concentration in Sprague-Dawley rat at 10 mg/kg, po after 4 hrs by ES-UPLC analysis; assay type: ADME, organism-based; conditions: in vivo; method in brief: as §5
[18] = Drug level in CSF of Sprague-Dawley rat at 10 mg/kg, po after 4 hrs by ES-UPLC analysis; assay type: ADME, organism-based, Cerebrospinal fluid; conditions: read-out: Drug uptake; method in brief: as §5
[19] = Ratio of drug level in CSF of Sprague-Dawley rat to unbound brain concentration in Sprague-Dawley rat at 10 mg/kg, po after 4 hrs by ES-UPLC analysis; assay type: ADME, organism-based; conditions: in vivo; method in brief: as §5
[20] = target: T2, Catechol O-methyltransferase; assay: Inhibition of c-terminal hexa-His tagged rat S-COMT expressed in HEK293-6E cell membrane homogenate using 7,8-dihydroxy-4-methylcoumarin as substrate after 1 hr in presence of SAM by MTase glo methyltransferase assay; method in brief: as §1

| SMILES | IC50 [1] [nM] | IC50 [2] [nM] | hepatocyte CLint [5] [µL/min/1e6 cells] | concentration at 1 h [6] [ng/g] | concentration at 1 h [7] [ng/mL] | other results |
| --- | --- | --- | --- | --- | --- | --- |
| O=S(=O)(c1cc(C(F)(F)F)c(O)c2ncccc12)C1CCCC1 | > 10000 | > 10000 |  |  |  |  |
| O=S(=O)(O)c1ccc(O)c2ncccc12 |  |  |  |  |  | IC50 [3]: 6310 nM |
| COc1ccc(S(=O)(=O)N2CCCC2)c2cccnc12 |  | > 10000 |  |  |  |  |
| Cc1ccc(-c2ccc(O)c3ncccc23)cc1 |  | 251 |  |  |  |  |
| Cc1ccc(S(=O)(=O)c2cc(O)c3ncccc3c2)cc1 |  |  |  |  |  | IC50 [3]: 1580 nM |
| O=S(=O)(c1ccc(F)cc1)c1cc(Cl)c(O)c2ncccc12 | > 10000 | 200 | 4 | 5660 | 16600 | F [4]: 23%; Vdss [8]: 0.23 L/kg; half-life [9]: 8.9 h; Fu [10]: 0.5; efflux ratio [11]: 0.8 |
| Cc1ccc(S(=O)(=O)c2cc(C(F)(F)F)c(O)c3ncccc23)cc1 | > 10000 | > 10000 |  |  |  |  |
| Cc1ccc(S(=O)(=O)c2cc(Br)c(O)c3ncccc23)cc1 | > 10000 | 1260 |  |  |  |  |
| Cc1ccc(C(=O)c2ccc(O)c3ncccc23)cc1 |  | 3980 |  |  |  |  |
| Oc1cccc2cccnc12 [OXYQUINOLINE] |  | 1580 |  |  |  | IC50 [3]: 3160 nM |
| O=C(c1ccc(O)c2ncccc12)N1CCCC1 |  | > 10000 |  |  |  |  |

Continued, in another order:

| IC50 [1] [nM] | IC50 [2] [nM] | hepatocyte CLint [5] [µL/min/1e6 cells] | concentration at 1 h [6] [ng/g] | concentration at 1 h [7] [ng/mL] | SMILES | other results |
| --- | --- | --- | --- | --- | --- | --- |
| 6310 | 79.4 | 12 | 1090 | 2540 | O=S(=O)(c1ccc(C(F)(F)F)cc1)c1cc(F)c(O)c2ncccc12 | F [4]: 66%; Vdss [8]: 3.8 L/kg; half-life [9]: 3.5 h; Fu [10]: 0.6; efflux ratio [11]: 1.1 |
| 1260 | 63.1 | 46 |  | 3540 | O=S(=O)(c1ccc(C(F)(F)F)cc1)c1ccc(O)c2ncccc12 | Drug uptake [6]: Bld |
| 501 | 20 |  |  |  | Cc1ccc(S(=O)(=O)c2ccc(O)c3ncccc23)cc1 | IC50 [3]: 20 nM |
|  | 3.16 | 255 |  |  | O=S(=O)(c1ccc(O)c2ncccc12)N1CCC(c2ccc(F)cc2)C1 (stereo not drawn) |  |
| 1580 | 50.1 | 39 | 11 | 250 | CCS(=O)(=O)c1ccc(O)c2ncccc12 |  |
| 3160 | 20 | 103 | 55 | 576 | Cc1cc(S(=O)(=O)N2CCCC2)c2cccnc2c1O |  |
| 501 | 6.31 | 36 | 518 | 1740 | Cc1ccc(S(=O)(=O)c2cc(F)c(O)c3ncccc23)cc1 | F [4]: 34%; Vdss [8]: 1.2 L/kg; half-life [9]: 0.26 h |
| 7940 | 20 | 18 | 2790 | 14700 | O=S(=O)(c1cc(Cl)c(O)c2ncccc12)C1CCCC1 | Cp(f) [12]: 32 nM; CSF DOPAC level (% of vehicle) [13]: 213%; F [4]: 37%; Activity [14]: 97%; IC50 [15]: < 1 nM; Drug uptake(free) [16]: 5.6 nM; Vdss [8]: 0.3 L/kg; Ratio [17]: 11; concentration at 4 h [18]: 358 nM; half-life [9]: 11 h; Ratio [19]: 64; Fu [10]: 0.5; IC50 [20]: > 10000 nM |
| 2000 | 7.94 | 177 | 10.5 | 68 | O=S(=O)(c1ccc(O)c2ncccc12)N1CCCC1 |  |
| 501 | 6.31 |  |  | 173 | O=S(=O)(c1ccc(O)c2ncccc12)C1CCCC1 | F [4]: 24%; Drug uptake [6]: Bld; Vdss [8]: 1.8 L/kg; half-life [9]: 0.18 h; Fu [10]: 0.5 |
| 3160 | 10 | 14 | 1150 | 16200 | O=S(=O)(c1cc(Cl)c(O)c2ncccc12)N1CCCC1 | F [4]: 33%; Vdss [8]: 0.8 L/kg; half-life [9]: 8.6 h; Fu [10]: 0.5; efflux ratio [11]: 0.4 |
